In ChEMBL document CHEMBL5303300, “EUbOPEN Chemogenomics Library - Multiplex” (2023):
Values joined by “and” are separate entries in the source; they are usually repeats but may differ in a detail not shown here. Identical values can stand only once.

Test system: Fibroblast
Assay: Multiplex assay against human fibroblast
Type: toxicity, cell-based
Conditions: number of replicates 2
In short: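 Four dyes were applied at seeding to live cells: Hoechst33342, BioTracker Green Microtubule Cytoskeleton Dye, MitoTracker Red and Annexin V Alexa Fluor 680. Imaging after compound addition used a CQ1 microscope at 37°C and 5% CO2. CellPathfinder machine-learning gating then sorted cells into Hoechst high-intensity objects or normal cells, normal cells into healthy, pyknosed or fragmented nuclei, and pyknosed cells into mitotic or apoptotic, with tubulin, mitochondrial-mass and membrane-permeability phenotypes given as per cents of healthy-nucleus cells.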

[1] = 12 h, 1 µM, compound concentration 1 uM
[2] = 12 h, 10 µM, compound concentration 10 uM
[3] = 24 h, 1 µM, compound concentration 1 uM
[4] = 24 h, 10 µM, compound concentration 10 uM
[5] = 48 h, 1 µM, compound concentration 1 uM
[6] = 48 h, 10 µM, compound concentration 10 uM

CN(C)CC#Cc1ccc2[nH]c3c(c2c1)-c1nc(N)ncc1CCC3
Population Apoptotic (%) [1]: 30% and 35%
Population Fragmented Nuclei (%) [1]: 32% and 18%
Population Healthy Nuclei (%) [1]: 49% and 55%
Population Hoechst High Intensity Objects (%) [1]: 0%
Population Membrane Permeable-Phenotype (%) [1]: 4% and 6%
Population Mitochondria Different-Phenotype (%) [1]: 2% and 0%
Population Mitotic Cells (%) [1]: 69% and 64%
Population Normal (%) [1]: 100%
Population Pyknosed Nuclei (%) [1]: 17% and 25%
Population Tubulin-Different-Phenotype (%) [1]: 23% and 28%
Total Cell Count [1]: 293 and 186
Population Fragmented Nuclei (%) [2]: 25% and 22%
Population Healthy Nuclei (%) [2]: 49% and 62%
Population Hoechst High Intensity Objects (%) [2]: 0%
Population Membrane Permeable-Phenotype (%) [2]: 0% and 5%
Population Mitochondria Different-Phenotype (%) [2]: 2% and 1%
Population Mitotic Cells (%) [2]: 61% and 89%
Population Normal (%) [2]: 100% and 99%
Population Pyknosed Nuclei (%) [2]: 25% and 15%
Population Tubulin-Different-Phenotype (%) [2]: 26% and 31%
Total Cell Count [2]: 228 and 378
Population Apoptotic (%) [3]: 48% and 47%
Population Fragmented Nuclei (%) [3]: 18% and 27%
Population Healthy Nuclei (%) [3]: 65% and 60%
Population Hoechst High Intensity Objects (%) [3]: 0%
Population Membrane Permeable-Phenotype (%) [3]: 7% and 1%
Population Mitochondria Different-Phenotype (%) [3]: 0% and 4%
Population Mitotic Cells (%) [3]: 51% and 52%
Population Normal (%) [3]: 100% and 99%
Population Pyknosed Nuclei (%) [3]: 16% and 11%
Population Tubulin-Different-Phenotype (%) [3]: 25% and 26%
Total Cell Count [3]: 221 and 287
Population Apoptotic (%) [4]: 39% and 42%
Population Fragmented Nuclei (%) [4]: 19% and 16%
Population Healthy Nuclei (%) [4]: 62% and 56%
Population Hoechst High Intensity Objects (%) [4]: 4% and 1%
Population Membrane Permeable-Phenotype (%) [4]: 4% and 1%
Population Mitochondria Different-Phenotype (%) [4]: 4% and 3%
Population Mitotic Cells (%) [4]: 60% and 57%
Population Normal (%) [4]: 95% and 98%
Population Pyknosed Nuclei (%) [4]: 17% and 26%
Population Tubulin-Different-Phenotype (%) [4]: 52% and 43%
Total Cell Count [4]: 286 and 184
Population Apoptotic (%) [5]: 70% and 47%
Population Fragmented Nuclei (%) [5]: 25% and 32%
Population Healthy Nuclei (%) [5]: 65% and 62%
Population Hoechst High Intensity Objects (%) [5]: 1% and 2%
Population Membrane Permeable-Phenotype (%) [5]: 3%
Population Mitochondria Different-Phenotype (%) [5]: 0%
Population Mitotic Cells (%) [5]: 29% and 52%
Population Normal (%) [5]: 98% and 97%
Population Pyknosed Nuclei (%) [5]: 9% and 5%
Population Tubulin-Different-Phenotype (%) [5]: 24% and 17%
Total Cell Count [5]: 266 and 347
Population Apoptotic (%) [6]: 68% and 64%
Population Fragmented Nuclei (%) [6]: 13% and 6%
Population Healthy Nuclei (%) [6]: 67% and 77%
Population Hoechst High Intensity Objects (%) [6]: 0% and 5%
Population Membrane Permeable-Phenotype (%) [6]: 13% and 12%
Population Mitochondria Different-Phenotype (%) [6]: 1% and 5%
Population Mitotic Cells (%) [6]: 31% and 35%
Population Normal (%) [6]: 100% and 94%
Population Pyknosed Nuclei (%) [6]: 18% and 16%
Population Tubulin-Different-Phenotype (%) [6]: 52% and 63%
Total Cell Count [6]: 153 and 185

C[C@@H](OC[C@@]1(c2ccccc2)CC[C@]2(CCC(=O)N2)CN1)c1cc(C(F)(F)F)cc(C(F)(F)F)c1 [ROLAPITANT]
Population Apoptotic (%) [1]: 32% and 48%
Population Fragmented Nuclei (%) [1]: 7% and 12%
Population Healthy Nuclei (%) [1]: 76% and 62%
Population Hoechst High Intensity Objects (%) [1]: 0%
Population Membrane Permeable-Phenotype (%) [1]: 9% and 4%
Population Mitochondria Different-Phenotype (%) [1]: 4% and 2%
Population Mitotic Cells (%) [1]: 67% and 51%
Population Normal (%) [1]: 100% and 99%
Population Pyknosed Nuclei (%) [1]: 15% and 25%
Population Tubulin-Different-Phenotype (%) [1]: 26% and 13%
Total Cell Count [1]: 195 and 264
Population Apoptotic (%) [2]: 40% and 46%
Population Fragmented Nuclei (%) [2]: 17% and 10%
Population Healthy Nuclei (%) [2]: 67% and 71%
Population Hoechst High Intensity Objects (%) [2]: 0%
Population Membrane Permeable-Phenotype (%) [2]: 5% and 6%
Population Mitochondria Different-Phenotype (%) [2]: 7% and 3%
Population Mitotic Cells (%) [2]: 60% and 53%
Population Normal (%) [2]: 100%
Population Pyknosed Nuclei (%) [2]: 15% and 17%
Population Tubulin-Different-Phenotype (%) [2]: 45% and 26%
Total Cell Count [2]: 131 and 146
Population Apoptotic (%) [3]: 40% and 55%
Population Fragmented Nuclei (%) [3]: 15% and 13%
Population Healthy Nuclei (%) [3]: 74% and 66%
Population Hoechst High Intensity Objects (%) [3]: 0%
Population Membrane Permeable-Phenotype (%) [3]: 2% and 8%
Population Mitochondria Different-Phenotype (%) [3]: 1%
Population Mitotic Cells (%) [3]: 60% and 44%
Population Normal (%) [3]: 100%
Population Pyknosed Nuclei (%) [3]: 9% and 20%
Population Tubulin-Different-Phenotype (%) [3]: 19% and 18%
Total Cell Count [3]: 202 and 257
Population Apoptotic (%) [4]: 52% and 60%
Population Fragmented Nuclei (%) [4]: 23% and 16%
Population Healthy Nuclei (%) [4]: 62% and 66%
Population Hoechst High Intensity Objects (%) [4]: 0%
Population Membrane Permeable-Phenotype (%) [4]: 2% and 3%
Population Mitochondria Different-Phenotype (%) [4]: 14% and 5%
Population Mitotic Cells (%) [4]: 47% and 40%
Population Normal (%) [4]: 100%
Population Pyknosed Nuclei (%) [4]: 14% and 16%
Population Tubulin-Different-Phenotype (%) [4]: 59% and 28%
Total Cell Count [4]: 134 and 153
Population Apoptotic (%) [5]: 58% and 66%
Population Fragmented Nuclei (%) [5]: 13% and 11%
Population Healthy Nuclei (%) [5]: 78% and 74%
Population Hoechst High Intensity Objects (%) [5]: 0%
Population Membrane Permeable-Phenotype (%) [5]: 4% and 8%
Population Mitochondria Different-Phenotype (%) [5]: 1%
Population Mitotic Cells (%) [5]: 41% and 33%
Population Normal (%) [5]: 100%
Population Pyknosed Nuclei (%) [5]: 8% and 14%
Population Tubulin-Different-Phenotype (%) [5]: 14% and 11%
Total Cell Count [5]: 204 and 254
Population Apoptotic (%) [6]: 85% and 93%
Population Fragmented Nuclei (%) [6]: 32% and 23%
Population Healthy Nuclei (%) [6]: 58% and 67%
Population Hoechst High Intensity Objects (%) [6]: 0%
Population Membrane Permeable-Phenotype (%) [6]: 5% and 3%
Population Mitochondria Different-Phenotype (%) [6]: 3% and 6%
Population Mitotic Cells (%) [6]: 14% and 6%
Population Normal (%) [6]: 100%
Population Pyknosed Nuclei (%) [6]: 8% and 9%
Population Tubulin-Different-Phenotype (%) [6]: 44% and 20%
Total Cell Count [6]: 158 and 167
